{"source": "paper PMC9653265", "about": "(Journal of medicinal chemistry, 2022)", "key": {"[1]": {"test_system": "45 receptors, channels, and transporters", "test": "PDSP off-target binding screen at 45 receptors, channels and transporters", "conditions": "at 10 μM"}, "[2]": {"test_system": "mouse middle cerebral artery occlusion (MCAO) model of ischemic stroke", "test": "MCAO ischemic stroke model, cerebral infarct volume", "type": "in vivo"}, "[3]": {"test_system": "mouse middle cerebral artery occlusion (MCAO) model of ischemic stroke", "conditions": "mice, 1 mg/kg/day × 3 days, administered 4 h after onset of stroke; cited from earlier work"}, "[4]": {"test_system": "mouse middle cerebral artery occlusion (MCAO) model of ischemic stroke", "test": "Open-field test after MCAO", "type": "in vivo", "conditions": "middle-aged mice after MCAO; vs vehicle; over 4 weeks", "in_short": "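The model used 60 min right MCAO in middle-aged male and female C57BL/6 mice. Test compound or PBS vehicle was infused by osmotic minipump for 3 days. Testing was at baseline and on post-MCAO days 2, 7, 14, 21 and 28. Mice started from a corner of a 16″ acrylic box and explored ~10 min. Total photobeam breaks and center-zone break percentage were recorded. This test preceded rotarod by 1 h. Data are mean ± S.D.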"}, "[5]": {"test_system": "mouse middle cerebral artery occlusion (MCAO) model of ischemic stroke", "test": "Rotarod test after MCAO", "type": "in vivo", "conditions": "middle-aged mice after MCAO; 4–40 rpm, 5 min; over 4 weeks", "in_short": "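Middle-aged male and female C57BL/6 mice underwent 60 min right MCAO. They received test compound or PBS by osmotic minipump for 3 days. Rotarod was done at baseline and on post-MCAO days 2, 7, 14, 21 and 28, 1 h after open-field testing. The rod accelerated 4–40 rpm over 5 min. Each mouse had two trials 30 min apart, and mean latency to fall (s) was used. Data are mean ± S.D.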"}, "[6]": {"test_system": "mouse middle cerebral artery occlusion (MCAO) model of ischemic stroke", "test": "Novel Object Recognition Task", "type": "in vivo", "conditions": "middle-aged mice, 4 weeks after MCAO; dose of 3 mg/kg; p < 0.05 vs Veh"}, "[7]": {"test_system": "primary human monocyte-derived macrophages", "test": "Calcium influx assay on human monocyte-derived macrophages", "type": "cell-based", "conditions": "ATP 50 μM, 15 min pretreatment", "in_short": "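Monocytes came from fresh whole blood of healthy donors. They were matured 5–7 days in RPMI with GM-CSF (5 ng/mL), then seeded at 10^4 cells/dish for ≥24 h. Cells were loaded with Calbryte 590 AM for 60 min in HBSS/HEPES and washed. They were pretreated 15 min with test compound (0, 0.1, 0.3, 0.6, 1, 3 μM), then stimulated with ATP 50 μM. Confocal images were taken every 6 s for up to 4 min, and peak Ca2+ amplitude was quantified.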"}, "hP2X1R": {"molecular_target": "T1, hP2X1R (Homo sapiens, UniProt P51575)", "T1 sequence (P51575 1-399)": "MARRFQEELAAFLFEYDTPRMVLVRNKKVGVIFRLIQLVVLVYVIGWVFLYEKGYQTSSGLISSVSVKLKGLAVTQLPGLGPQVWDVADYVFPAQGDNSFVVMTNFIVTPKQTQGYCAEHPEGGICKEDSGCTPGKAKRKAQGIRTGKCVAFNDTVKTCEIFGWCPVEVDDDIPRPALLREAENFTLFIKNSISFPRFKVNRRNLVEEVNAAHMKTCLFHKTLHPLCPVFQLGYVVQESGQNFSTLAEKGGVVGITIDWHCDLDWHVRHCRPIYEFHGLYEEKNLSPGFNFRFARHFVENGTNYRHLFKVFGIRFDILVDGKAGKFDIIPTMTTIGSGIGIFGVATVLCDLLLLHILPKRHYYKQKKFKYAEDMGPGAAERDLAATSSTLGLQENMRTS", "test": "cell-based", "conditions": "CHO-K1, read-out: hP2X1R % inhib."}, "P2X7R": {"test_system": "P2X7R", "conditions": "cited from earlier work"}, "mP2X4R": {"test_system": "mP2X4R", "conditions": "cited from earlier work"}, "[8]": {"conditions": "young adult male mice, 5 mg/kg/day × 3 days continuous infusion, 3 days after stroke, vs Veh"}, "[9]": {"conditions": "young adult male mice (8–12 weeks), doses of 1.5 and 3.0 mg/kg/day × 3 days continuous infusion (Alzet minipump), 3 days after stroke, vs Veh"}}}
{"molecule": "Cc1ccc2c3c(ccc2c1)N(c1cccc(-c2noc(=S)[n-]2)c1)C(=O)CC(=O)N3.[Na+]", "note": "[Compound 22c]", "values": [{"measurement": "off-target binding at 45 receptors, channels, and transporters", "setting": "[1]", "value": "no significant interactions"}, {"measurement": "cortical infarct volume", "setting": "[2]; [8]", "value": "not significant"}, {"measurement": "striatal infarct volume", "setting": "[2]; [8]", "value": "not significant"}, {"measurement": "total hemispheric infarct volume", "setting": "[2]; [8]", "value": "moderate but significant decrease"}]}
{"molecule": "O=C1CN=C(c2cccc(Br)c2)c2oc3ccccc3c2N1", "note": "[Compound 3, 5-(3-bromophenyl)-1,3-dihydro-2H-benzofuro[3,2-e][1,4]diazepin-2-one]", "values": [{"measurement": "stroke infarct size", "setting": "[3]", "value": "reduced"}]}
{"molecule": "CCN(CC)CC.O=C1CC(=O)N(c2cccc(-c3noc(=S)[nH]3)c2)c2cc(Br)c3ccccc3c2N1", "note": "[Compound 21d, 7-Bromo-5-(3-(5-thioxo-4,5-dihydro-1,2,4-oxadiazol-3-yl)-phenyl)-1,5-dihydro-2H-naphtho[1,2-b][1,4]diazepine-2,4(3H)-dione]", "values": [{"measurement": "off-target binding at 45 receptors, channels, and transporters", "setting": "[1]", "value": "no significant interactions"}]}
{"molecule": "CCN(CC)CC.O=C1CC(=O)N(c2ccnc(-c3noc(=S)[nH]3)c2)c2ccc3ccccc3c2N1", "note": "[Compound 21u, 5-(2-(5-Thioxo-4,5-dihydro-1,2,4-oxadiazol-3-yl)pyridin-4-yl)-1,5-dihydro-2H-naphtho[1,2-b][1,4]diazepine-2,4(3H)-dione]", "values": [{"measurement": "effective dose in murine MCAO ischemic stroke model", "setting": "[2]; neuroprotective and neuro-rehabilitative properties", "value": 1.5, "unit": "mg/kg"}, {"measurement": "cortical infarct volume", "setting": "[2]; [9]", "value": "significantly reduced"}, {"measurement": "total hemispheric infarct volume", "setting": "[2]; [9]", "value": "significantly reduced"}, {"measurement": "total exploratory behavior (total beam breaks, open-field task)", "setting": "[4]", "value": "did not show any differences"}, {"measurement": "motor coordination and balance (rotarod)", "setting": "[5]", "value": "did not improve"}, {"measurement": "learning and memory function (NORT)", "setting": "[6]", "value": "significant retention of memory"}, {"measurement": "inhibition of ATP-induced increase in calcium influx", "setting": "[7]; HMDM of healthy subjects", "value": "dose-dependent (0–3 μM) inhibition"}, {"measurement": "doses giving a significant decrease of the peak Ca2+ amplitude", "setting": "[7]; vs ATP only", "value": "≥ 0.6", "unit": "µM"}]}
{"molecule": "O=C1CC(=O)N(c2cccc(-c3noc(=S)[nH]3)n2)c2ccc3ccccc3c2N1", "note": "[Compound 21v, 5-(6-(5-Thioxo-4,5-dihydro-1,2,4-oxadiazol-3-yl)pyridin-2-yl)-1,5-dihydro-2H-naphtho[1,2-b][1,4]diazepine-2,4(3H)-dione]", "values": [{"measurement": "inhibition at 30 µM", "setting": "hP2X1R", "value": "≤ 31", "unit": "%"}]}
{"molecule": "O=C1CC(=O)N(c2cccc(-c3noc(=S)[n-]3)c2)c2ccc3ccccc3c2N1.[Na+]", "note": "[Compound 5, 5-(3-(5-Thioxo-4,5-dihydro-1,2,4-oxadiazol-3-yl)phenyl)-1,5-dihydro-2H-naphtho[1,2-b][1,4]diazepine-2,4(3H)-dione]", "values": [{"measurement": "off-target binding at 45 receptors, channels, and transporters", "setting": "[1]", "value": "no significant interactions"}, {"measurement": "activity at the P2X7R", "setting": "P2X7R", "value": "inactive"}, {"measurement": "potency in blocking mP2X4R effects in vitro compared with hP2X4R", "setting": "mP2X4R", "value": "as potent"}]}
{"molecule": "CC(=O)NCc1ccc2ccc3c(c2c1)NC(=O)CC(=O)N3c1cccc(-c2noc(=S)[nH]2)c1", "note": "[Compound 21i, N-((2,4-Dioxo-5-(3-(5-thioxo-4,5-dihydro-1,2,4-oxadiazol-3-yl)-phenyl)-2,3,4,5-tetrahydro-1H-naphtho[1,2-b][1,4]diazepin-10-yl)-methyl)acetamide]", "values": [{"measurement": "inhibition at 30 µM", "setting": "hP2X1R", "value": "≤ 31", "unit": "%"}]}
